In ChEMBL document CHEMBL1671867, “Novel polymyxin derivatives carrying only three positive charges are effective antibacterial agents” (Antimicrob Agents Chemother, 2008):
≈ marks a conversion by molar mass, not a printed value. Bridge positions count the residues as written; N and C are the ends. Square brackets hold non-standard residues; d marks the D form. Peptide text beside a SMILES is read from it. * marks the point of attachment. Octanoyl = CCCCCCCC(=O)*; Dab = NCC[C@H](N)C(=O)O; Abu = CC[C@H](N)C(=O)O

Columns and labels:
Escherichia coli [1] = assay: Antibacterial activity against Escherichia coli IH3080 assessed as growth inhibition at 10 ug after 18 hrs by […] in presence of 1 ug/ml rifampin; type: functional
Escherichia coli [2] = assay: Antibacterial activity against Escherichia coli IH3080 assessed as growth inhibition at 10 ug after 18 hrs by […]; type: functional
Escherichia coli [3] = assay: Antibacterial activity against Escherichia coli ATCC […] by CLSI M7-A7 agar dilution method; type: functional
Candida albicans = assay: Antibacterial activity against Candida albicans ATCC 28366 by CLSI M7-A7 agar dilution method; type: functional
Staphylococcus aureus = assay: Antibacterial activity against Staphylococcus aureus ATCC 25923 by CLSI M7-A7 agar dilution method; type: functional
Method in brief: (§1)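 Agar dilution on Mueller-Hinton agar with test substance at 0.25 to 32 μg/ml in twofold steps. Spots of about 10^4 CFU applied with a multipoint inoculator.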

Escherichia coli [4] = assay: Antibacterial activity against Escherichia coli SC 9253 by CLSI M7-A7 agar dilution method; type: functional; method in brief: as §1
Escherichia coli [5] = assay: Antibacterial activity against Escherichia coli SC 9252 by CLSI M7-A7 agar dilution method; type: functional
Pseudomonas aeruginosa = assay: Antibacterial activity against Pseudomonas aeruginosa ATCC 27853 by CLSI M7-A7 agar dilution method; type: functional; method in brief: as §1
Acinetobacter baumannii [6] = assay: Antibacterial activity against Acinetobacter baumannii by CLSI M7-A7 agar dilution method; type: functional
Serratia marcescens = assay: Antibacterial activity against Serratia marcescens ATCC 8100 by CLSI M7-A7 agar dilution method; type: functional; method in brief: as §1
Acinetobacter baumannii [7] = assay: Antibacterial activity against Acinetobacter baumannii ATCC 19606 by CLSI M7-A7 agar dilution method; type: functional
Citrobacter freundii = assay: Antibacterial activity against Citrobacter freundii ATCC 8090 by CLSI M7-A7 agar dilution method; type: functional
Enterobacter cloacae [8] = assay: Antibacterial activity against Enterobacter cloacae by CLSI M7-A7 agar dilution method; type: functional
Enterobacter cloacae [9] = assay: Antibacterial activity against Enterobacter cloacae CCUG52947 by CLSI M7-A7 agar dilution method; type: functional
Enterobacter cloacae [10] = assay: Antibacterial activity against Enterobacter cloacae ATCC 23355 by CLSI M7-A7 agar dilution method; type: functional
Klebsiella oxytoca [11] = assay: Antibacterial activity against Klebsiella oxytoca CCUG51683 by CLSI M7-A7 agar dilution method; type: functional; method in brief: as §1
Klebsiella oxytoca [12] = assay: Antibacterial activity against Klebsiella oxytoca ATCC 13182 by CLSI M7-A7 agar dilution method; type: functional; method in brief: as §1
Klebsiella pneumoniae [13] = assay: Antibacterial activity against Klebsiella pneumoniae by CLSI M7-A7 agar dilution method; type: functional; method in brief: as §1
Escherichia coli [14] = assay: Antibacterial activity against Escherichia coli by CLSI M7-A7 agar dilution method; type: functional; method in brief: as §1
Klebsiella pneumoniae [15] = assay: Antibacterial activity against Klebsiella pneumoniae CCUG45421 by CLSI M7-A7 agar dilution method; type: functional; method in brief: as §1
Escherichia coli [16] = assay: Antibacterial activity against Escherichia coli IH3080 by CLSI M7-A7 agar dilution method; type: functional
[17] = Inhibition of [3H]gentamicin binding to brush border membrane of renal cortex
Method in brief: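 Brush border membrane vesicles prepared from male albino rat renal cortex by Mg2+-EGTA precipitation. Incubated with 20 μM [3H]gentamicin in 10 mM HEPES pH 7.5 with 300 mM mannitol, with or without compound, 60 min at 4°C. Then filtered, washed, and bound radioactivity counted by scintillation. IC50 fitted with the Hill equation.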

CCCCCCCC(=O)N[C@H](C(=O)N[C@@H](CC)C(=O)N[C@H]1CCNC(=O)[C@H](CC(C)C)NC(=O)[C@H](CCN)NC(=O)[C@H](CCN)NC(=O)[C@H](CC(C)C)NC(=O)[C@@H](Cc2ccccc2)NC(=O)[C@H](CCN)NC1=O)[C@@H](C)O (Octanoyl-T[Abu][Dab][Dab][dF]L[Dab][Dab]L; lactam 3-C)
inhibition zone (IZ) (Escherichia coli [1]): 180 mm2 | inhibition zone (IZ) (Escherichia coli [2]): 50 mm2

CCCCCCCC(=O)N[C@H](C(=O)N[C@@H](CC)C(=O)N[C@H]1CCNC(=O)[C@H]([C@@H](C)O)NC(=O)[C@H](CCN)NC(=O)[C@H](CCN)NC(=O)[C@H](CC(C)C)NC(=O)[C@@H](Cc2ccccc2)NC(=O)[C@H](CCN)NC1=O)[C@@H](C)O (Octanoyl-T[Abu][Dab][Dab][dF]L[Dab][Dab]T; lactam 3-C)
MIC (Escherichia coli [3]): > 32 µg/mL | inhibition zone (IZ) (Escherichia coli [1]): 194 mm2 | inhibition zone (IZ) (Escherichia coli [2]): 32 mm2 | MIC (Candida albicans): > 32 µg/mL | MIC (Staphylococcus aureus): > 32 µg/mL | MIC (Escherichia coli [4]): > 32 µg/mL | MIC (Escherichia coli [5]): > 32 µg/mL | MIC (Pseudomonas aeruginosa): > 32 µg/mL | MIC (Acinetobacter baumannii [6]): > 32 µg/mL | MIC (Serratia marcescens): > 32 µg/mL | MIC (Acinetobacter baumannii [7]): > 32 µg/mL | MIC (Citrobacter freundii): 16 µg/mL (≈ 14.9 µM) | MIC (Enterobacter cloacae [8]): > 32 µg/mL | MIC (Enterobacter cloacae [9]): > 32 µg/mL | MIC (Enterobacter cloacae [10]): 32 µg/mL (≈ 29.8 µM) | MIC (Klebsiella oxytoca [11]): 32 µg/mL (≈ 29.8 µM) | MIC (Klebsiella oxytoca [12]): 32 µg/mL (≈ 29.8 µM) | MIC (Klebsiella pneumoniae [13]): > 32 µg/mL | MIC (Escherichia coli [14]): > 16 µg/mL | MIC (Klebsiella pneumoniae [15]): > 32 µg/mL | MIC (Escherichia coli [16]): > 32 µg/mL

CCCCCCCC(=O)N[C@H](C(=O)N[C@@H](CCN)C(=O)N[C@H]1CCNC(=O)[C@H]([C@@H](C)O)NC(=O)[C@H](CCN)NC(=O)[C@H](CCN)NC(=O)[C@H](CC(C)C)NC(=O)[C@@H](Cc2ccccc2)NC(=O)[C@H](CC)NC1=O)[C@@H](C)O (Octanoyl-T[Dab][Dab][Abu][dF]L[Dab][Dab]T; lactam 3-C)
inhibition zone (IZ) (Escherichia coli [1]): 100 mm2 | inhibition zone (IZ) (Escherichia coli [2]): 0 mm2

CCCCCCCC(=O)N[C@H](C(=O)N[C@@H](CCN)C(=O)N[C@H]1CCNC(=O)[C@H]([C@@H](C)O)NC(=O)[C@H](CCN)NC(=O)[C@H](CC)NC(=O)[C@H](CC(C)C)NC(=O)[C@@H](Cc2ccccc2)NC(=O)[C@H](CCN)NC1=O)[C@@H](C)O (Octanoyl-T[Dab][Dab][Dab][dF]L[Abu][Dab]T; lactam 3-C)
inhibition zone (IZ) (Escherichia coli [1]): 250 mm2 | inhibition zone (IZ) (Escherichia coli [2]): 60 mm2

CCCCCCCC(=O)N[C@H](C(=O)N[C@@H](CCN)C(=O)N[C@H]1CCNC(=O)[C@H]([C@@H](C)O)NC(=O)[C@H](CC)NC(=O)[C@H](CCN)NC(=O)[C@H](CC(C)C)NC(=O)[C@@H](Cc2ccccc2)NC(=O)[C@H](CCN)NC1=O)[C@@H](C)O (Octanoyl-T[Dab][Dab][Dab][dF]L[Dab][Abu]T; lactam 3-C)
inhibition zone (IZ) (Escherichia coli [1]): 170 mm2 | inhibition zone (IZ) (Escherichia coli [2]): 0 mm2

CCCCCCCC(=O)N[C@@H](CCN)C(=O)N[C@H](C(=O)N[C@@H](CCN)C(=O)N[C@H]1CCNC(=O)[C@H]([C@@H](C)O)NC(=O)[C@H](CCN)NC(=O)[C@H](CC)NC(=O)[C@H](CC(C)C)NC(=O)[C@@H](Cc2ccccc2)NC(=O)[C@H](CC)NC1=O)[C@@H](C)O (Octanoyl-[Dab]T[Dab][Dab][Abu][dF]L[Abu][Dab]T; lactam 4-C)
inhibition zone (IZ) (Escherichia coli [1]): 0 mm2 | inhibition zone (IZ) (Escherichia coli [2]): 0 mm2

CCCCCCCC(=O)N[C@@H](CCN)C(=O)N[C@H](C(=O)N[C@@H](CCN)C(=O)N[C@H]1CCNC(=O)[C@H]([C@@H](C)O)NC(=O)[C@H](CC)NC(=O)[C@H](CCN)NC(=O)[C@H](CC(C)C)NC(=O)[C@@H](Cc2ccccc2)NC(=O)[C@H](CC)NC1=O)[C@@H](C)O (Octanoyl-[Dab]T[Dab][Dab][Abu][dF]L[Dab][Abu]T; lactam 4-C)
inhibition zone (IZ) (Escherichia coli [1]): 10 mm2 | inhibition zone (IZ) (Escherichia coli [2]): 0 mm2

CC(C)C[C@@H]1NC(=O)[C@@H](Cc2ccccc2)NC(=O)[C@H](CCN)NC(=O)[C@@H](NC(=O)[C@H](CCN)NC(=O)[C@@H](N)[C@@H](C)O)CCNC(=O)[C@H]([C@@H](C)O)NC(=O)[C@H](CCN)NC(=O)[C@H](CCN)NC1=O [POLYMYXIN B NONAPEPTIDE] (H-T[Dab][Dab][Dab][dF]L[Dab][Dab]T; lactam 3-C)
inhibition zone (IZ) (Escherichia coli [1]): 143 mm2 | inhibition zone (IZ) (Escherichia coli [2]): <=5 mm2

GENTAMICIN
IC50 [17]: 90.2 µM

POLYMYXIN B
IC50 [17]: 39.3 µM
